Source: article PMC3275116 (Clinics, 2012)
Read-outs that look alike come from different tables or passages of the source.

Experiments:
[1] = Biodistribution in healthy Swiss mice; assay type: in vivo; conditions: i.v. 0.1 mL/18.5 MBq, mean ± SD n = 6
Outline: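 Male Swiss albino mice (20 - 25 g) received 99mTc-labeled conjugate by tail vein (0.1 mL/18.5 MBq). Six mice per time point were killed by cervical dislocation at 5, 30, 90 and 240 min. Organs were excised, weighed and counted on a NaI(Tl) gamma counter; stomach and intestine were counted after removing luminal contents. %ID/g was calculated using injected-dose activity as standard; mean ± SD.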

[2] = system: PC-3 tumors; assay type: in vivo; conditions: PC-3 tumor-bearing mice
[3] = Determination of log P values; assay type: physicochemical; conditions: n-octanol/water 3 mL:3 mL, 100 µL radiotracer, gamma counter, triplicate samples
Outline: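 Radiotracer (100 µL; 99mTc labeling by stannous-tartrate exchange at 100°C, 20 min) was added to equal volumes (3 mL each) of n-octanol and water, stirred vigorously and centrifuged. Triplicate samples from each phase were gamma-counted to give the partition ratio and log P.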

[4] = system: PC-3 human prostate carcinoma cells; assay: In vitro cell binding assay with increasing cold conjugate; assay type: cell-based; conditions: 120 min
Outline: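 PC3 androgen-independent cells were grown in RPMI 1640 with 10% (v/v) fetal calf serum at 37°C, 5% CO2, harvested near confluency by trypsinization, and seeded at 10^6 cells/well 24 h before assay. Wells received 90 pM 99mTc-labeled peptide with increasing cold conjugate (1 nM to 18 nM) and were incubated 120 min. Cell-associated radioactivity was gamma-counted.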

[5] = system: PC-3 tumors; assay: Biodistribution in Nude mice bearing PC-3 tumors; assay type: in vivo; conditions: for Blood uptake / Bone uptake / Heart uptake / Lung uptake / Muscle uptake / Spleen uptake / Stomach uptake / Tumor uptake: mean ± SD n = 6
Outline: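 Athymic male nude mice (16 - 20 g) received 5.0×10^6 PC3 cells subcutaneously in the upper back; tumors grew 2–3 weeks to about 1 cm diameter. 99mTc-labeled conjugate was given by tail vein and biodistribution evaluated at 30 and 90 min post-injection; blocking groups were coinjected with excess cold conjugate. Organs were excised, weighed and gamma-counted; %ID/g was computed against injected-dose activity; mean ± SD, n = 6.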

[6] = system: DU-145 prostate cells; conditions: cited from earlier work
[7] = system: PC-3 cells; conditions: cited from earlier work
[8] = cited from earlier work

Which results are given for “FRPNRAQDYNTNK-SAMA-G-G-G-Ahx-NH2 [99mTc-SAMA-G3-Ahx-DUP-1]”?
Blood uptake ([1]; 5 min): 1.21±0.02 %ID/g; Bone uptake ([1]; 5 min): 0.84±0.17 %ID/g; Heart uptake ([1]; 5 min): 0.82±0.14 %ID/g; Kidney uptake ([1]; 5 min): 22.62±2.03 %ID/g; Liver uptake ([1]; 5 min): 12.31±2.19 %ID/g; Lung uptake ([1]; 5 min): 1.48±0.23 %ID/g; Muscle uptake ([1]; 5 min): 0.77±0.06 %ID/g; Pancreas uptake ([1]; 5 min): 1.44±0.33 %ID/g; Spleen uptake ([1]; 5 min): 1.37±0.18 %ID/g; Blood uptake ([1]; 30 min): 0.43±0.06 %ID/g; Bone uptake ([1]; 30 min): 0.20±0.01 %ID/g; Heart uptake ([1]; 30 min): 0.24±0.07 %ID/g; Kidney uptake ([1]; 30 min): 21.06±0.41 %ID/g; Liver uptake ([1]; 30 min): 8.58±1.75 %ID/g; Lung uptake ([1]; 30 min): 0.73±0.16 %ID/g; Muscle uptake ([1]; 30 min): 0.14±0.04 %ID/g; Pancreas uptake ([1]; 30 min): 0.18±0.11 %ID/g; Spleen uptake ([1]; 30 min): 0.28±0.07 %ID/g; Blood uptake ([1]; 90 min): 0.08±0.01 %ID/g; Bone uptake ([1]; 90 min): 0.05±0.02 %ID/g; Heart uptake ([1]; 90 min): 0.04±0.01 %ID/g; Kidney uptake ([1]; 90 min): 7.28±2.07 %ID/g; Liver uptake ([1]; 90 min): 1.57±0.57 %ID/g; Lung uptake ([1]; 90 min): 0.15±0.037 %ID/g; Muscle uptake ([1]; 90 min): 0.51±0.01 %ID/g; Pancreas uptake ([1]; 90 min): 0.05±0.01 %ID/g; Spleen uptake ([1]; 90 min): 0.09±0.03 %ID/g; Blood uptake ([1]; 240 min): 0.05±0.01 %ID/g; Bone uptake ([1]; 240 min): 0.05±0.01 %ID/g; Heart uptake ([1]; 240 min): 0.03±0.02 %ID/g; Kidney uptake ([1]; 240 min): 3.22±0.43 %ID/g; Liver uptake ([1]; 240 min): 1.53±0.64 %ID/g; Lung uptake ([1]; 240 min): 0.13±0.07 %ID/g; Muscle uptake ([1]; 240 min): 0.17±0.07 %ID/g; Pancreas uptake ([1]; 240 min): 0.04±0.01 %ID/g; Spleen uptake ([1]; 240 min): 0.07±0.02 %ID/g; cold conjugate-blocked tumor uptake ([2]; 30 min post-injection): 82%; cold conjugate-blocked tumor uptake ([2]; 90 min post-injection): 83%; partition ratio [3]: 0.00389; Radioactivity associated with PC3 tumor cells (binding) ([4]; 90 pM 99mTc-labeled peptide, no cold peptide, 37°C): ~1.97%; decrease of binding with cold peptide ([4]; cold conjugate increased 0 to 18 nM, 90 pM tracer): 63%; Uptake ratio Tumor/blood ([5]; 30 min post-injection): 1.23; Uptake ratio Tumor/muscle ([5]; 30 min post-injection): 3.15; Blood uptake ([5]; 30 min post-injection): 0.69±0.14 %ID/g; Bone uptake ([5]; 30 min post-injection): 0.31±0.08 %ID/g; Heart uptake ([5]; 30 min post-injection): 0.41±0.02 %ID/g; Lung uptake ([5]; 30 min post-injection): 1.24±0.43 %ID/g; Muscle uptake ([5]; 30 min post-injection): 0.27±0.27 %ID/g; Spleen uptake ([5]; 30 min post-injection): 0.56±0.13 %ID/g; Stomach uptake ([5]; 30 min post-injection): 1.05±0.07 %ID/g; Tumor uptake ([5]; 30 min post-injection): 0.85±0.19 %ID/g; Uptake ratio Tumor/blood ([5]; 90 min post-injection): 1.78; Uptake ratio Tumor/muscle ([5]; 90 min post-injection): 1.32; Blood uptake ([5]; 90 min post-injection): 0.23±0.06 %ID/g; Bone uptake ([5]; 90 min post-injection): 0.30±0.05 %ID/g; Heart uptake ([5]; 90 min post-injection): 0.10±0.10 %ID/g; Lung uptake ([5]; 90 min post-injection): 0.34±0.27 %ID/g; Muscle uptake ([5]; 90 min post-injection): 0.31±0.11 %ID/g; Spleen uptake ([5]; 90 min post-injection): 0.54±0.19 %ID/g; Stomach uptake ([5]; 90 min post-injection): 0.72±0.27 %ID/g; Tumor uptake ([5]; 90 min post-injection): 0.41±0.11 %ID/g

With FRPNRAQDYNTN [DUP-1] as the substance, how does the “binding to DU-145 prostate cells” value [6] read?
The value was “high affinity”.

What about the “binding to PC-3 cells” value [7] of the same substance?
The value was “high affinity”.

And the serum stability [8]?
Its serum stability is “serum-instable”.
